Experimental data published in ChEMBL document CHEMBL1139795, “Capped diaminopropionamide-glycine dipeptides are inhibitors of CC chemokine receptor 2 (CCR2)” (Bioorg Med Chem Lett, 2007).

Columns and labels:
[1] = target: C-C chemokine receptor type 2 (Homo sapiens, UniProt P41597); experiment: Displacement of [125]MCP1 from CCR2 in human PBMCs
In short: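 Competition binding with 0.3 nM [125I]MCP-1 on human peripheral blood mononuclear cells at 23 °C. IC50 given as mean ± SD (n = 2) or mean ± SEM (n > 2). Single determinations are listed with n = 1.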

[2] = target: T1, C-C chemokine receptor type 1 (Homo sapiens) (UniProt P32246); experiment: Inhibition of CCR1 at 10 uM
T1 sequence (whole entry): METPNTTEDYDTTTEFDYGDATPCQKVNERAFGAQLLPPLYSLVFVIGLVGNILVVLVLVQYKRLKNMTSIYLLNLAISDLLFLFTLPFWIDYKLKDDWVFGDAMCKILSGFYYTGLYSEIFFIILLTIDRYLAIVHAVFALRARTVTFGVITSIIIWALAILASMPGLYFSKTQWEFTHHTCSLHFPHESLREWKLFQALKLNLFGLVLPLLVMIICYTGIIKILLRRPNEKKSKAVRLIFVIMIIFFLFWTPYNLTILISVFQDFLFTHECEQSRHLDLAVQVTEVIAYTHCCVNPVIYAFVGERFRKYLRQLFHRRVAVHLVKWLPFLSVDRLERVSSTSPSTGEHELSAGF

C-C chemokine receptor type 2, sequence (P41597 whole entry): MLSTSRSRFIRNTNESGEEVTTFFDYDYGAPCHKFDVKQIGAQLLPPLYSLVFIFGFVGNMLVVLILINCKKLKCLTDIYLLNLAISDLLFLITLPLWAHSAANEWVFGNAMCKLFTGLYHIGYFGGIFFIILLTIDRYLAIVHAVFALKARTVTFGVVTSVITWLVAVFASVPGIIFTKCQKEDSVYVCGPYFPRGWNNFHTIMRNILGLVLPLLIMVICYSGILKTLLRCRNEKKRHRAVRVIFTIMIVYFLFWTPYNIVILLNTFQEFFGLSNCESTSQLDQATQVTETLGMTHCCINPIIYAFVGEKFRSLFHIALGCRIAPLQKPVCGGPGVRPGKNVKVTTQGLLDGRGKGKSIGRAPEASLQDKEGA

IC50 [1]	inhibition [2]	SMILES
1700 nM	< 30%	CC(C)(C)NC(=O)[C@H](CNCc1ccc(Br)cc1)NC(=O)CNC(=O)c1cccc(C(F)(F)F)c1
88 nM	< 30%	Cc1ccc(CNC[C@H](NC(=O)CNC(=O)c2cccc(C(F)(F)F)c2)C(=O)NC2CC2)c(C)c1
310 nM	< 30%	CCOC(=O)Nc1cc(C(=O)NCC(=O)N[C@@H](CNCc2ccc(C)cc2C)C(=O)NC(C)(C)C)cc(C(F)(F)F)c1
7000 nM	< 30%	Cc1ccc(CNC[C@H](NC(=O)CNC(=O)c2cccc(C(F)(F)F)c2)C(=O)NCc2ccccc2)c(C)c1
3000 nM	< 30%	Cc1ccc(CNCC[C@H](NC(=O)CNC(=O)c2cccc(C(F)(F)F)c2)C(N)=O)c(C)c1
36 nM	< 30%	Cc1cc(N(C)C)ccc1CNC[C@H](NC(=O)CNC(=O)c1cccc(C(F)(F)F)c1)C(=O)NC(C)(C)C
630 nM	< 30%	Cc1ccc(CNC[C@@H](NC(=O)CNC(=O)c2cccc(C(F)(F)F)c2)C(N)=O)c(C)c1
–	< 30%	Cc1ccc(CNC[C@@H](C)NC(=O)CNC(=O)c2cccc(C(F)(F)F)c2)c(C)c1
90 nM	< 30%	Cc1ccc(CNC[C@H](NC(=O)CNC(=O)c2cc(C(F)(F)F)ccc2NC(=O)C2CCCCC2)C(=O)NC(C)(C)C)c(C)c1
97 nM	< 30%	Cc1ccc(CNC[C@H](NC(=O)CNC(=O)c2cccc(C(F)(F)F)c2)C(=O)NC2CCC2)c(C)c1
690 nM	< 30%	COc1ccc(CNC[C@H](NC(=O)CNC(=O)c2cccc(C(F)(F)F)c2)C(=O)NC(C)(C)C)c(C)c1C
230 nM	< 30%	CNC(=O)[C@H](CNCc1ccc(C)cc1C)NC(=O)CNC(=O)c1cccc(C(F)(F)F)c1
160 nM	< 30%	Cc1cc(Br)ccc1CNC[C@H](NC(=O)CNC(=O)c1cccc(C(F)(F)F)c1)C(=O)NC(C)(C)C
400 nM	< 30%	Cc1ccccc1CNC[C@H](NC(=O)CNC(=O)c1cccc(C(F)(F)F)c1)C(=O)NC(C)(C)C
1100 nM	< 30%	COc1ccc(CNC[C@H](NC(=O)CNC(=O)c2cccc(C(F)(F)F)c2)C(=O)NC(C)(C)C)cc1
250 nM	< 30%	Cc1ccc(CNC[C@H](NC(=O)CNC(=O)c2cccc(C(F)(F)F)c2)C(=O)N(C)C)c(C)c1
22000 nM	< 30%	CCNC(=O)[C@@H](CNC(=O)CNC(=O)c1cccc(C(F)(F)F)c1)NCc1ccc(C)cc1C
430 nM	< 30%	CN(C)c1ccc(CNC[C@H](NC(=O)CNC(=O)c2cccc(C(F)(F)F)c2)C(=O)NC(C)(C)C)cc1
1500 nM	< 30%	COC(=O)[C@H](CNCc1ccc(C)cc1C)NC(=O)CNC(=O)c1cccc(C(F)(F)F)c1
260 nM	< 30%	Cc1ccc(CNC[C@H](NC(=O)CNC(=O)c2cccc(C(F)(F)F)c2)C(=O)N2CCCC2)c(C)c1
130 nM	< 30%	Cc1ccc(CNC[C@H](NC(=O)CNC(=O)c2cc(NCC(C)C)cc(C(F)(F)F)c2)C(=O)NC(C)(C)C)c(C)c1

IC50 [1]	inhibition [2]	SMILES
110 nM	< 30%	Cc1ccc(CNC[C@H](NC(=O)CNC(=O)c2cc(NCc3ccccc3)cc(C(F)(F)F)c2)C(=O)NC(C)(C)C)c(C)c1
–	< 30%	Cc1ccc(CNC[C@H](NC(=O)CNC(=O)c2cccc(C(F)(F)F)c2)C(C)C)c(C)c1
190 nM	< 30%	Cc1ccc(CNC[C@H](NC(=O)CNC(=O)c2cccc(OC(F)(F)F)c2)C(=O)NC(C)(C)C)c(C)c1
99 nM	< 30%	Cc1ccc(CNC[C@H](NC(=O)CNC(=O)c2cccc(C(F)(F)F)c2)C(=O)NC2CCCC2)c(C)c1
47 nM	< 30%	COc1ccc(CNC[C@H](NC(=O)CNC(=O)c2cccc(C(F)(F)F)c2)C(=O)NC(C)(C)C)c(C)c1
28 nM	< 30%	Cc1ccc(CNC[C@H](NC(=O)CNC(=O)c2cc(OC(F)(F)F)ccc2N)C(=O)NC(C)(C)C)c(C)c1
380 nM	< 30%	CCc1ccccc1CNC[C@H](NC(=O)CNC(=O)c1cccc(C(F)(F)F)c1)C(=O)NC(C)(C)C
55 nM	< 30%	Cc1ccc(CNC[C@H](NC(=O)CNC(=O)c2cccc(C(F)(F)F)c2)C(=O)NCC(F)(F)F)c(C)c1
110 nM	< 30%	CON(C)C(=O)[C@H](CNCc1ccc(C)cc1C)NC(=O)CNC(=O)c1cccc(C(F)(F)F)c1
130 nM	< 30%	CCNC(=O)[C@@H](NC(=O)CNC(=O)c1cccc(C(F)(F)F)c1)[C@@H](C)NCc1ccc(C)cc1C
2200 nM	< 30%	Cc1ccc(CNC[C@H](CO)NC(=O)CNC(=O)c2cccc(C(F)(F)F)c2)c(C)c1
320 nM	< 30%	Cc1ccc(CNC[C@@H](CO)NC(=O)CNC(=O)c2cccc(C(F)(F)F)c2)c(C)c1
120 nM	< 30%	CCC(C)(C)NC(=O)[C@H](CNCc1ccc(C)cc1C)NC(=O)CNC(=O)c1cccc(C(F)(F)F)c1
7200 nM	< 30%	CC(C)(C)NC(=O)[C@H](CNCc1ccc(S(C)(=O)=O)cc1)NC(=O)CNC(=O)c1cccc(C(F)(F)F)c1
750 nM	< 30%	Cc1ccc(CNC[C@H](NC(=O)CNC(=O)c2cccc(C(F)(F)F)c2)C(=O)NC(C)(C)C)cc1
560 nM	< 30%	CCNC(=O)[C@@H](CNCc1ccc(C)cc1C)NC(=O)CNC(=O)c1cccc(C(F)(F)F)c1
530 nM	< 30%	CCc1ccc(CNC[C@H](NC(=O)CNC(=O)c2cccc(C(F)(F)F)c2)C(=O)NC(C)(C)C)cc1
900 nM	< 30%	Cc1cc(C#N)ccc1CNC[C@H](NC(=O)CNC(=O)c1cccc(C(F)(F)F)c1)C(=O)NC(C)(C)C
410 nM	< 30%	CCNC(=O)[C@H](CCNCc1ccc(C)cc1C)NC(=O)CNC(=O)c1cccc(C(F)(F)F)c1
200 nM	< 30%	C=CCNC(=O)[C@H](CNCc1ccc(C)cc1C)NC(=O)CNC(=O)c1cccc(C(F)(F)F)c1
1000 nM	< 30%	COC(=O)[C@@H](CNCc1ccc(C)cc1C)NC(=O)CNC(=O)c1cccc(C(F)(F)F)c1

IC50 [1]	inhibition [2]	SMILES
65 nM	< 30%	Cc1ccc(CNC[C@H](NC(=O)CNC(=O)c2cc(C(F)(F)F)ccc2NC(=O)OC(C)C)C(=O)NC(C)(C)C)c(C)c1
5600 nM	< 30%	CCCCc1ccc(CNC[C@H](NC(=O)CNC(=O)c2cccc(C(F)(F)F)c2)C(=O)NC(C)(C)C)cc1
190 nM	< 30%	Cc1ccc(CNC[C@H](NC(=O)CNC(=O)c2cccc(C(F)(F)F)c2)C(=O)NC(C)(C)CO)c(C)c1
23 nM	< 30%	Cc1ccc(CNC[C@H](NC(=O)CNC(=O)c2cc(C(F)(F)F)ccc2NCC(C)C)C(=O)NC(C)(C)C)c(C)c1
770 nM	< 30%	Cc1ccc(CNCC[C@H](NC(=O)CNC(=O)c2cccc(C(F)(F)F)c2)C(=O)NC(C)(C)C)c(C)c1
150 nM	< 30%	Cc1ccc(CNC[C@H](NC(=O)CNC(=O)c2cccc(SC(F)(F)F)c2)C(=O)NC(C)(C)C)c(C)c1
150 nM	< 30%	Cc1ccc(CNC[C@H](NC(=O)CNC(=O)c2cccc(C(F)(F)F)c2)C(=O)NC2CCCCC2)c(C)c1
170 nM	< 30%	Cc1ccc(CNC[C@H](NC(=O)CNC(=O)c2cccc(C(F)(F)F)c2)C(=O)NC(C)C)c(C)c1
110 nM	< 30%	Cc1ccc(CNC[C@@H](NC(=O)CNC(=O)c2cccc(C(F)(F)F)c2)C(=O)NC(C)(C)C)c(C)c1
15000 nM	< 30%	COC(=O)[C@@H](CNC(=O)CNC(=O)c1cccc(C(F)(F)F)c1)NCc1ccc(C)cc1C
150 nM	< 30%	CCNC(=O)[C@H](CCN(C)Cc1ccc(C)cc1C)NC(=O)CNC(=O)c1cccc(C(F)(F)F)c1
1200 nM	< 30%	Cc1ccc(CNC[C@H](NC(=O)CNC(=O)c2cccc(C(F)(F)F)c2)C(=O)Nc2ccccc2)c(C)c1
36 nM	< 30%	CCc1ccc(CNC[C@H](NC(=O)CNC(=O)c2cccc(C(F)(F)F)c2)C(=O)NC(C)(C)C)c(C)c1
1300 nM	< 30%	COc1cc(C)c(CNC[C@H](NC(=O)CNC(=O)c2cccc(C(F)(F)F)c2)C(=O)NC(C)(C)C)cc1C
60 nM	< 30%	Cc1ccc(CNC[C@H](NC(=O)CNC(=O)c2cccc(C(F)(F)F)c2)C(=O)NCC2CC2)c(C)c1
16 nM	< 30%	CNc1cc(C(=O)NCC(=O)N[C@@H](CNCc2ccc(C)cc2C)C(=O)NC(C)(C)C)cc(C(F)(F)F)c1
400 nM	< 30%	Cc1ccc(CNC[C@H](NC(=O)CNC(=O)c2cccc(C(F)F)c2)C(=O)NC(C)(C)C)c(C)c1
490 nM	< 30%	Cc1ccc(CNC[C@H](NC(=O)CNC(=O)c2cccc(C(F)(F)F)c2)C(=O)N2CCOCC2)c(C)c1
8700 nM	< 30%	CCNC(=O)C(C)(CNCc1ccc(C)cc1C)NC(=O)CNC(=O)c1cc(C(F)(F)F)ccc1N (racemic)
5500 nM	< 30%	Cc1ccc(CNC[C@H](NC(=O)CNC(=O)c2cccc(C(F)(F)F)c2)C(=O)O)c(C)c1
